# Laboratory results: ChEMBL document CHEMBL1122328, “Hypolipidemic activity of phthalimide derivatives. 2. N-phenylphthalimide and derivatives” (1983)
# How the values were obtained:
# [1] = system: Mus musculus; experiment: Effect on cholesterol from CF1 male mice after 16 days at a dose of 40 (mg/kg/day); assay type: functional
# Summary of the method: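 CF1 male mice dosed ip for 16 days at 10–60 (mg/kg)/day; liver taken and 10% homogenate made in 0.25 M sucrose + 0.001 M EDTA; aliquot extracted by Folch and Bligh–Dyer methods, mg lipid weighed, cholesterol measured by Liebermann–Burchard method; n = 6; % of 1% CMC control.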
# [2] = system: Mus musculus; experiment: In vitro effect on CF1 male mouse on acyltransferase after 16 days at a dose of 10 (mg/kg)/day; assay type: functional
# Summary of the method: (§1)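 In vivo enzyme study. CF₁ male mice were dosed ip for 16 days in 1% CMC, and liver was homogenised to 10% in 0.25 M sucrose with 0.001 M EDTA. Enzymes assayed: acetyl-CoA synthetase as hydroxamate at 540 nm after 30 min at 37 °C; HMG CoA reductase with [1-¹⁴C]acetate in 9000g supernatant for 60 min at 37 °C; fatty acid synthetase with [2-¹⁴C]malonyl-CoA; acyltransferase with [³H]glycerol 3-phosphate and microsomes for 10 min; phosphatidate phosphohydrolase as released phosphate at 820 nm after 30 min. N = 6; reported as % control.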
# [3] = system: Mus musculus; experiment: Effect on neutral lipids from CF1 male mice after 16 days at a dose of 60 (mg/kg/day); assay type: functional
# Summary of the method: (§2)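 Dosing was ip in CF₁ male mice (~25 g) for 16 days, with compound suspended in 1% carboxymethylcellulose. Liver was then taken and homogenised to 10% in 0.25 M sucrose with 0.001 M EDTA. Lipid was extracted from a 2 mL aliquot by the Folch and Bligh–Dyer methods and total mg of lipid was weighed. Cholesterol (Liebermann–Burchard), triglycerides (kit), neutral lipids and phospholipids were then measured; N = 6; reported as % of vehicle control.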
# [4] = system: Mus musculus; experiment: Effect on phospholipids from CF1 male mice after 16 days at a dose of 10 (mg/kg/day); assay type: functional; summary of the method: as §2
# [5] = system: Mus musculus; experiment: Effect on phospholipids from CF1 male mice after 16 days at a dose of 60 (mg/kg/day); assay type: functional; summary of the method: as §2
# [6] = system: Mus musculus; experiment: Effect on triglycerides from CF1 male mice after 16 days at a dose of 20 (mg/kg/day); assay type: functional; summary of the method: as §2
# [7] = system: Mus musculus; experiment: Effect on Serum cholesterol levels on CF1 male mice at a dose of 100 (mg/kg)/day after 9 days; assay type: functional
# Summary of the method: (§3)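 CF1 male mice (~25 g), drug suspended in 1% carboxymethylcellulose in water, given ip daily for 16 days; n = 6; vehicle control. Tail-vein blood on days 9 and 16, serum cholesterol by modified Liebermann–Burchard reaction; day-14 serum triglyceride by commercial kit; expressed as % control.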
# [8] = system: Mus musculus; experiment: Effect on Serum cholesterol levels on CF1 male mice at a dose of 20 (mg/kg)/day after 9 days; assay type: functional; summary of the method: as §3
# [9] = system: Mus musculus; experiment: Effect on Serum cholesterol levels on CF1 male mice at a dose of 50 (mg/kg)/day after 16 days; assay type: functional; summary of the method: as §3
# [10] = species: Mus musculus; experiment: Effect on Serum cholesterol levels on Hyperlipidemic induced mice After 2-week diet; assay type: functional
# Summary of the method: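 Mice fed atherogenic diet for 2 weeks to raise serum lipids, then given drug at 20 (mg/kg)/day ip for a further 2 weeks; serum cholesterol and triglyceride measured after the diet and after 14 days dosing; n = 6; compared with 1% CMC and diet-only controls; % control.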
# [11] = system: Mus musculus; experiment: Effect on Serum triglceride levels on CF1 male mice at a dose of 12.5 (mg/kg)/day after 14 days; assay type: functional; summary of the method: as §3
# [12] = system: Mus musculus; experiment: Effect on Serum triglceride levels on CF1 male mice at a dose of 20 (mg/kg)/day after 14 days; assay type: functional; summary of the method: as §3
# [13] = system: Mus musculus; experiment: In vitro effect on CF1 male mouse onAc-CoA carboxylase after 16 days at a dose of 10 (mg/kg)/day; assay type: functional; conditions: in the assay text read “In vivo” for “In vitro”
# Summary of the method: (§4)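 Mice (CF1 males) given agent ip daily for 16 days in 1% carboxymethylcellulose; liver 10% homogenate in 0.25 M sucrose + 0.001 M EDTA. Acetyl-CoA carboxylase first polymerized 30 min at 37 °C, then incubated 30 min at 37 °C with sodium [14C]bicarbonate (41.0 mCi/mmol); incorporated label counted. Activity as % of vehicle control; N = 6.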
# [14] = system: Mus musculus; experiment: In vitro effect on CF1 male mouse onAc-CoA carboxylase after 16 days at a dose of 40 (mg/kg)/day; assay type: functional; conditions: in the assay text read “In vivo” for “In vitro”; summary of the method: as §4
# [15] = system: Mus musculus; experiment: In vitro effect on CF1 male mouse on Fatty acid synthetase after 16 days at a dose of 60 (mg/kg)/day; assay type: functional; summary of the method: as §1
# [16] = system: Mus musculus; experiment: In vitro effect on CF1 male mouse on HMGCoA reductase after 16 days at a dose of 20 (mg/kg)/day; assay type: functional; summary of the method: as §1
# [17] = system: Mus musculus; experiment: In vitro effect on CF1 male mouse on HMGCoA reductase after 16 days at a dose of 60 (mg/kg)/day; assay type: functional; summary of the method: as §1
# [18] = species: Mus musculus; experiment: In vitro effect on CF1 male mouse on Ac-CoA carboxylase; assay type: functional
# Summary of the method: (§5)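 In vitro test on 10% CF₁ male mouse liver homogenate (0.25 M sucrose, 0.001 M EDTA) with 2.5 μmol test drug. Assays: acetyl-CoA synthetase and citrate lyase as hydroxamate at 540 nm, 30 min, 37 °C; citrate exchange from [¹⁴C]citrate-loaded mitochondria after 10 min with drug; side-chain oxidation by ¹⁴CO₂ from [26-¹⁴C]cholesterol, 18 h, 37 °C; acetyl-CoA carboxylase by [¹⁴C]bicarbonate fixation after 30 min polymerization then 30 min at 37 °C.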
# [19] = species: Mus musculus; experiment: In vitro effect on CF1 male mouse on Ac-CoA synthetase; assay type: functional; summary of the method: as §5
# [20] = system: Rattus norvegicus; experiment: Effect on Chylomicrons of Triglycerides Holtzman rats after 14 days administration; assay type: functional
# Summary of the method: (§6)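 Holtzman male rats (~400 g) given drug at 20 (mg/kg)/day for 14 days; on day 14 blood taken from the abdominal aorta and serum separated by centrifugation at 3500 rpm; lipid and protein content of the lipoprotein fractions measured.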
# [21] = system: Rattus norvegicus; experiment: Effect on Serum cholesterol levels on Holtzman rats at a dose of 10 (mg/kg)/day after 9 days; assay type: functional
# Summary of the method: (§7)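 Holtzman male rats (~200 g) dosed orally by intubation needle daily for 16 days, drug suspended in 1% carboxymethylcellulose; n = 6; vehicle control. Tail-vein serum cholesterol on days 9 and 16 by modified Liebermann–Burchard reaction; day-14 serum triglyceride by commercial kit; % control.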
# [22] = system: Rattus norvegicus; experiment: Effect on Serum cholesterol levels on Holtzman rats at a dose of 20 (mg/kg)/day after 9 days; assay type: functional; summary of the method: as §7
# [23] = system: Rattus norvegicus; experiment: Effect on Serum triglceride levels on Holtzman rats at a dose of 10 (mg/kg)/day after 14 days; assay type: functional; summary of the method: as §7
# [24] = system: Rattus norvegicus; experiment: Effect on Serum triglceride levels on Holtzman rats at a dose of 30 (mg/kg)/day after 14 days; assay type: functional; summary of the method: as §7
# [25] = system: Rattus norvegicus; experiment: Effect on high density Triglycerides Holtzman rats after 14 days administration; assay type: functional; summary of the method: as §6
# [26] = system: Mus musculus; experiment: Effect on Serum cholesterol levels on CF1 male mice at a dose of 100 (mg/kg)/day after 16 days; assay type: functional; summary of the method: as §3
# [27] = system: Mus musculus; experiment: In vivo effect on CF1 male mouse on Lipid content after 16 days at a dose of 10 (mg/kg)/day
# [28] = system: Mus musculus; experiment: In vivo effect on CF1 male mouse on Lipid content after 16 days at a dose of 20 (mg/kg)/day
# [29] = system: Mus musculus; experiment: In vivo effect on CF1 male mouse on Lipid content after 16 days at a dose of 40 (mg/kg)/day
smiles,measurement,setting,value
CC(=O)c1ccccc1N1C(=O)c2ccccc2C1=O,Control,[1],71%
same,Control,[2],35%
same,Control,[3],62%
same,Control,[4],90%
same,Control,[5],86%
same,Control,[6],91%
same,Control,[7],42%
same,Control,[8],89%
same,Control,[9],29%
same,Control,[10],289%
same,Control,[11],56%
same,Control,[12],56%
same,Control,[13],8%
same,Control,[14],48%
same,Control,[15],100%
same,Control,[16],81%
same,Control,[17],94%
same,Control,[18],35%
same,Control,[19],63%
same,Control,[20],41%
same,Control,[21],66%
same,Control,[22],76%
same,Control,[23],76%
same,Control,[24],75%
same,Control,[25],63%
same,Control,[26],26%
same,Control,[27],84%
same,Control,[28],85%
same,Control,[29],80%
